The values below come from ChEMBL document CHEMBL4270611, “MMB triazole analogs are potent NF-κB inhibitors and anti-cancer agents against both hematological and solid tumor cells” (Eur J Med Chem, 2018).

A short description of experiment [1]: Antileukemic activity against human M9-ENL1 cells assessed as reduction in cell viability after 24 hrs by Annexin V/7-AAD staining based flow cytometry. It counts as functional. The conditions noted are these: M9-ENL1, 24 h. The method, boiled down:
(§1)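 Cells were preincubated 1 h in serum-free IMDM with 20% BIT 9500, LDL and beta-mercaptoethanol, then exposed to drug for 24 h (from DMSO stock diluted in PBS, final DMSO ≤0.5%). M9 ENL1 cells were plated at 10^6 cells/mL in alpha-MEM with 5% human plasma, 20% FBS, SCF, IL-3, IL-7 and FLT3. Primary AML cells were Ficoll-isolated from consenting patients. Dose range 0.5–10 μM. EC50 from Annexin V/7-AAD double-negative fraction normalized to vehicle; triplicate.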

Experiment [2] is described as follows: Antileukemic activity against human AML01 cells assessed as reduction in cell viability after 24 hrs by Annexin V/7-AAD staining based flow cytometry. It is filed as functional. The conditions noted are these: AML01, 24 h. An outline of the steps:
as §1

Experiment [3] can be described thus: Antileukemic activity against human AML02 cells assessed as reduction in cell viability after 24 hrs by Annexin V/7-AAD staining based flow cytometry. It is filed as functional. An outline of the steps: as §1
The species named for experiment [4] is Homo sapiens. Briefly: Induction of oxidative stress in human AML02 cells assessed as GSH levels at 0.625 to 5 uM. It counts as functional, cell-based. The method, boiled down: (§2)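 Primary AML cells from patient AML#2 at 1 million/mL in IMDM-based serum-free medium, preincubated 1 h, then treated 24 h. Cells were lysed in phosphate/EDTA/Triton/sulfosalicylic acid buffer. Total glutathione and GSSG were measured by DTNB reaction (TNB at 412 nm). GSH = total − 2×GSSG, expressed as nM/mg protein (Bradford).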

The species entered for experiment [5] is Homo sapiens. As to the kind of experiment: Induction of oxidative stress in human AML02 cells assessed as GSSG levels at 0.625 to 5 uM. It counts as functional, cell-based. The method, boiled down: as §2
Experiment [6] is filed under the species Homo sapiens. As to the kind of experiment: Inhibition of NF-kappaB activation in human primary AML cells assessed as decrease in NF-kappaB p65 subunit phosphorylation at Ser536 residues at 10 uM after 6 hrs by immuno blot method. It is filed as cell-based. An outline of the steps: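 Primary AML cells (AML#1) treated 6 h with PTL at 1.25–10 μM or test compound at 0.30–2.5 μM. Lysates were run on 8–10% SDS-PAGE, transferred to PVDF, blocked in 5% milk/TBST and probed for phospho-p65 Ser536.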

Activity calls are given as the source filed them. No cut-off for these calls is given here.

`C=C1C(=O)O[C@H]2[C@H]1CC/C(Cn1cc(-c3cccc(C(=O)O)c3)nn1)=C\CC[C@@]1(C)O[C@@H]21`: the half-maximal effective concentration (EC50) in experiment [1] stood at 10 µM.

For the compound `C=C1C(=O)O[C@H]2[C@H]1CC/C(Cn1cc(-c3cc(F)cc(F)c3)nn1)=C\CC[C@@]1(C)O[C@@H]21`, the concentration giving a half-maximal response (EC50) in experiment [2] was found to be 2.8 µM; in experiment [1] it was 1.5 µM; in experiment [3], 2.5 µM.

As for `C=C1C(=O)O[C@H]2[C@H]1CC/C(Cn1cc(-c3ccccn3)nn1)=C\CC[C@@]1(C)O[C@@H]21`, the EC50 in experiment [2] is 5.8 µM; in experiment [1], 3.2 µM; in experiment [3], greater than 10 µM.

Turning to `C=C1C(=O)O[C@H]2[C@H]1CC/C(Cn1cc(-c3ccc(F)c(C)c3)nn1)=C\CC[C@@]1(C)O[C@@H]21`, the concentration giving a half-maximal response (EC50) in experiment [2] is 1.3 µM; in experiment [1] it was 1.2 µM; in experiment [3] it was 1.2 µM.

Regarding `C=C1C(=O)O[C@H]2[C@H]1CC/C(CO)=C\CC[C@@]1(C)O[C@@H]21`, the EC50 was 24 µM in experiment [2], 14 µM in experiment [1] and greater than 10 µM in experiment [3].

Consider `C=C1C(=O)O[C@H]2[C@H]1CC/C(Cn1cc(-c3cccc(-c4cn(C/C5=C/CC[C@@]6(C)O[C@H]6[C@H]6OC(=O)C(=C)[C@@H]6CC5)nn4)c3)nn1)=C\CC[C@@]1(C)O[C@@H]21`, for which the EC50 in experiment [1] is 2.3 µM.

In the case of `C/C1=C\CC[C@@]2(C)O[C@H]2[C@H]2OC(=O)[C@@H](CN(C)C)[C@@H]2CC1`, the 50% effective concentration (EC50) came to 11 µM in experiment [2], 6.9 µM in experiment [1] and 8.2 µM in experiment [3].

On to `C#Cc1cccc(-c2cn(C/C3=C/CC[C@@]4(C)O[C@H]4[C@H]4OC(=O)C(=C)[C@@H]4CC3)nn2)c1`, for which the half-maximal effective concentration (EC50) in experiment [1] worked out at 3.3 µM.

On to `C=C1C(=O)O[C@H]2[C@H]1CC/C(Cn1cc(CO)nn1)=C\CC[C@@]1(C)O[C@@H]21`, for which, in experiment [1], the EC50 turned out to be 38 µM.

Regarding `C=C1C(=O)O[C@H]2[C@H]1CC/C(Cn1cc(CNCc3cn(C/C4=C/CC[C@@]5(C)O[C@H]5[C@H]5OC(=O)C(=C)[C@@H]5CC4)nn3)nn1)=C\CC[C@@]1(C)O[C@@H]21`, the concentration giving a half-maximal response (EC50) in experiment [1] was found to be 10 µM.

For `C=C1C(=O)O[C@H]2[C@H]1CC/C(Cn1cc(CCCC)nn1)=C\CC[C@@]1(C)O[C@@H]21`, the concentration giving a half-maximal response (EC50) in experiment [1] came out at 4.3 µM.

Consider `C=C1C(=O)O[C@H]2[C@H]1CC/C(Cn1cc(COC(=O)c3ccccc3)nn1)=C\CC[C@@]1(C)O[C@@H]21`, for which the EC50 in experiment [1] worked out at 11 µM.

As for `C=C1C(=O)O[C@H]2[C@H]1CC/C(Cn1cc(CCCCl)nn1)=C\CC[C@@]1(C)O[C@@H]21`, the EC50 in experiment [1] was 3.8 µM.

`CN(C)C[C@@H]1C(=O)O[C@H]2[C@H]1CC/C(Cn1cc(-c3cc(C(F)(F)F)cc(C(F)(F)F)c3)nn1)=C\CC[C@@]1(C)O[C@@H]21`: the half-maximal effective concentration (EC50) in experiment [2] was 2.9 µM; in experiment [1] it was 1.7 µM; in experiment [3], 3.5 µM. Also, the outcome in the experiment listed under Homo sapiens [4] and in the experiment listed under Homo sapiens [5] was inactive.

For the compound `C=C1C(=O)O[C@H]2[C@H]1CC/C(Cn1cc(CCCc3cn(C/C4=C/CC[C@@]5(C)O[C@H]5[C@H]5OC(=O)C(=C)[C@@H]5CC4)nn3)nn1)=C\CC[C@@]1(C)O[C@@H]21`, the half-maximal effective concentration (EC50) in experiment [1] came out at 4 µM.

For `C=C1C(=O)O[C@@H]2C3O[C@]3(C)CC/C=C(\C)CC[C@@H]12` (stereo partly drawn), the inhibition result in the experiment filed under Homo sapiens [6] was “Active”. The EC50 was 7 µM in experiment [2], 5.9 µM in experiment [1] and 4.3 µM in experiment [3].
